Data from ChEMBL document CHEMBL4000184, “Synthesis of Novel c(AmpRGD)-Sunitinib Dual Conjugates as Molecular Tools Targeting the αvβ3 Integrin/VEGFR2 Couple and Impairing Tumor-Associated Angiogenesis” (J Med Chem, 2017).
Active and inactive are the calls of the source. The rule behind the calls is not given here.

Columns and labels:
[1] = Drug uptake in human EPC at 1 uM measured after 1 hr in presence of alphaVbeta3 integrin ligand c(AmpRGD) amine by HPLC-ESI-MS/MS analysis; assay type: ADME, cell-based
Summary of the method: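 EPCs detached with Accutase, resuspended in serum-free medium, and given compound at 1 μM with or without c(AmpRGD) amine at 100 μM. Incubated at 37 °C, 10% CO2, then washed by centrifugation. Pellets extracted with ethanol at 4 °C for 10 min; content measured by HPLC-ESI-MS/MS.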

Integrin alpha-V/beta-3 [2] = molecular target: T1, Integrin alpha-V/beta-3 (Homo sapiens, UniProt P05106+P06756); test: Drug uptake in human EPC assessed as alphavbeta3-mediated drug uptake by measuring intracellular content per mg protein at 1 uM measured after 8 hr by HPLC-ESI-MS/MS analysis; assay type: ADME, cell-based
Summary of the method: (§1)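 Confluent EPCs in serum- and growth-factor-free medium received compound at 1 μM final for 1 h at 37 °C. Cells washed with PBS, then extracted immediately or 8 h later with ethanol at 4 °C. Extract measured by HPLC-ESI-MS/MS; protein by Bradford. Reported as nmol/mg protein; uptake rate as pmol/min/mg protein over the first hour. Triplicate.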
Target sequence in this assay (P05106 27-788 limits assumed): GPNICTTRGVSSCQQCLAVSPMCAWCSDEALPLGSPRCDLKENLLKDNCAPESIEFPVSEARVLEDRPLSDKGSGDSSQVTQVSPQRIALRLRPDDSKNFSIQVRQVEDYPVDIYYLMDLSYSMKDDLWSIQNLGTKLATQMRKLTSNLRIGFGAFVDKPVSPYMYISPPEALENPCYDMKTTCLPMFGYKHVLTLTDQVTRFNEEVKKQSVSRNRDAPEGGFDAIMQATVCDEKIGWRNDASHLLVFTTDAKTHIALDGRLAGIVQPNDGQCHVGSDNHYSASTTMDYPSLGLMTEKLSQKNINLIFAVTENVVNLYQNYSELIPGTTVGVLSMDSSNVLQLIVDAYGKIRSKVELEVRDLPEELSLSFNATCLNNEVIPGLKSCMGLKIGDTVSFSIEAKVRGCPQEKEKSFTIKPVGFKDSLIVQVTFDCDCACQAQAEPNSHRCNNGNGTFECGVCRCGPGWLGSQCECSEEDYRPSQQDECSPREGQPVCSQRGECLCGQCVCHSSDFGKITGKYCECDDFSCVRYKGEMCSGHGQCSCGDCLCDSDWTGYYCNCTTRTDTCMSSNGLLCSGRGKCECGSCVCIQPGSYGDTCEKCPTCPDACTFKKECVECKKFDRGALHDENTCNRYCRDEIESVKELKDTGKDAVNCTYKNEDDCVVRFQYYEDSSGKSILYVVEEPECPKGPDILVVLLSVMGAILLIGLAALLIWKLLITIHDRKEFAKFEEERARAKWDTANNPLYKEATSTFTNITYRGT
Target sequence in this assay (P06756 31-889 limits assumed): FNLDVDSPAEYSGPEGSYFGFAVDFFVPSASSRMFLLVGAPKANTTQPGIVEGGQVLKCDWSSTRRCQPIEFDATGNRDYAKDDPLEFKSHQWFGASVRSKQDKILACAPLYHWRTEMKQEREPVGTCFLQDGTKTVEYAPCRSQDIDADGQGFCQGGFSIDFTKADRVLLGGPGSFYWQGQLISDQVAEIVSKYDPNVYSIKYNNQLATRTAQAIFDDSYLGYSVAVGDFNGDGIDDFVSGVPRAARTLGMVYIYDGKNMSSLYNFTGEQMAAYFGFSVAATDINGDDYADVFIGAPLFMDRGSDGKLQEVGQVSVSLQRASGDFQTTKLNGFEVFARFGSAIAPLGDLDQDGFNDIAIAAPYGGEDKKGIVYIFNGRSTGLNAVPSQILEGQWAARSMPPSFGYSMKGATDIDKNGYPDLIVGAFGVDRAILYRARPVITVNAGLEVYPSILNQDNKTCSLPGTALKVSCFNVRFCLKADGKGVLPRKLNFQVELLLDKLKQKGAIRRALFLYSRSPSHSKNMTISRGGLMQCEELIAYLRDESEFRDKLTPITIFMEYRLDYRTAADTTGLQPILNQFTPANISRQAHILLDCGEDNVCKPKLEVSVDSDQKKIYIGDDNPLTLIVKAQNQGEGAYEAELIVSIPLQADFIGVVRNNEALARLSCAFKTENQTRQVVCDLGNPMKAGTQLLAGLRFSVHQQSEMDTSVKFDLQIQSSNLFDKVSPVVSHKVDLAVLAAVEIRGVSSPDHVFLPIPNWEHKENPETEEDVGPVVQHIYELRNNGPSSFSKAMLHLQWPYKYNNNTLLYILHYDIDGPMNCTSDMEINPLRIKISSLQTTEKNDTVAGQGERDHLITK
Target sequence in this assay (P06756 891-1048 limits assumed): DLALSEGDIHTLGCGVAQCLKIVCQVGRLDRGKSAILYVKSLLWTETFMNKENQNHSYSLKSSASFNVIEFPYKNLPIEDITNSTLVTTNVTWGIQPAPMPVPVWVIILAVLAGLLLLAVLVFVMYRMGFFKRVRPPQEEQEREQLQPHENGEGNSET

Integrin alpha-V/beta-3 [3] = molecular target: T1, Integrin alpha-V/beta-3; test: Drug internalization in human EPC assessed as alphavbeta3-mediated drug uptake per mg protein at 1 uM measured after 1 hr by HPLC-ESI-MS/MS analysis; assay type: ADME; summary of the method: as §1
Target sequence in this assay (P05106 27-788 limits assumed): as the sequence (P05106 27-788 limits assumed) above
Target sequence in this assay (P06756 31-889 limits assumed): as the sequence (P06756 31-889 limits assumed) above
Target sequence in this assay (P06756 891-1048 limits assumed): as the sequence (P06756 891-1048 limits assumed) above

Integrin alpha-5/beta-1 [4] = molecular target: T2, Integrin alpha-5/beta-1 (Homo sapiens, UniProt P05556+P08648); test: Displacement of biotinylated fibronectin from recombinant human integrin alpha5beta1 dark incubated for 3 hrs by solid-phase receptor binding assay; assay type: protein-complex assay
Summary of the method: (§2)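 Recombinant human αvβ3 or α5β1 coated at 0.5 μg/mL overnight at 4 °C in Tris-HCl pH 7.4 buffer with Mn2+, Ca2+, Mg2+, then blocked with 1% BSA. Streptavidin-peroxidase read-out at 415 nm. Triplicate wells, nonlinear regression, run in duplicate.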

EPC [5] = test: Inhibition of VEGF-A-induced cell proliferation in human EPC at 1 uM measured after 48 hrs by trypan blue exclusion assay; assay type: functional, cell-based
Summary of the method: (§3)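 Human cord-blood EPCs seeded at 6,000 cells/well on gelatin, adhered 4 h in complete medium. Then placed in serum-free medium with VEGF-A 20 ng/mL and compound at 1 μM, re-added every 24 h. Cell number and viability measured by trypan blue exclusion at 24, 48 and 72 h. Triplicate, repeated at least three times.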

[6] = Cytotoxicity against human EPC assessed as cell viability at 1 uM measured after 24 to 72 hrs by trypan blue exclusion assay; assay type: cell-based; summary of the method: as §3
[7] = Inhibition of VEGF-A-induced cell proliferation in human EPC at 1 uM measured after 24 hrs by trypan blue exclusion assay relative to control; assay type: functional; summary of the method: as §3
Integrin alpha-V/beta-3 [8] = molecular target: T1, Integrin alpha-V/beta-3; test: Displacement of biotinylated vitronectin from recombinant human integrin alphaVbeta3 dark incubated for 3 hrs by solid-phase receptor binding assay; assay type: protein-complex assay; summary of the method: as §2
Target sequence in this assay (P05106 27-788 limits assumed): as the sequence (P05106 27-788 limits assumed) above
Target sequence in this assay (P06756 31-889 limits assumed): as the sequence (P06756 31-889 limits assumed) above
Target sequence in this assay (P06756 891-1048 limits assumed): as the sequence (P06756 891-1048 limits assumed) above

[9] = Stability in human plasma assessed as compound remaining at 1 uM measured up to 8 hrs by HPLC-UV-Vis analysis; assay type: ADME, cell-free; conditions: read-out: Stability
Summary of the method: (§4)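 Rat or human plasma diluted to 80% v/v with 100 mM PBS pH 7.4; compound at 1 μM final, 37 °C, protected from light. Aliquots sampled over time up to 8 h, quenched with two volumes MeCN, centrifuged, and analyzed by HPLC-UV-Vis for % compound remaining.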

Integrin alpha-V/beta-3 [10] = molecular target: T1, Integrin alpha-V/beta-3; test: Drug internalization in human EPC assessed as alphavbeta3-mediated drug uptake by measuring intracellular content per mg protein at 1 uM measured after 1 hr by HPLC-ESI-MS/MS analysis; assay type: ADME, cell-based; summary of the method: as §1
Target sequence in this assay (P05106 27-788 limits assumed): as the sequence (P05106 27-788 limits assumed) above
Target sequence in this assay (P06756 31-889 limits assumed): as the sequence (P06756 31-889 limits assumed) above
Target sequence in this assay (P06756 891-1048 limits assumed): as the sequence (P06756 891-1048 limits assumed) above

[11] = molecular target: T3, Vascular endothelial growth factor receptor 2 (Homo sapiens, UniProt P35968); conditions: at 1 µM
[12] = n-Octanol-buffer distribution coefficient, log D of the compound at pH 7.4 incubated for 4 hrs by HPLC-UV-vis based shake flask method; assay type: physicochemical
Summary of the method: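 Shake-flask partition between n-octanol and 50 mM MOPS pH 7.4 (ionic strength 0.15 M, KCl) at 25 ± 3 °C. Phases pre-saturated and equilibrated 4 h in the dark; each phase analyzed by HPLC-UV-Vis. Mean of at least three runs with different volume ratios.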

Integrin alpha-V/beta-3 [13] = molecular target: T1, Integrin alpha-V/beta-3; test: Inhibition of vitronectin binding to alphaVbeta3 in human EPC in presence of MnCl2 measured after 30 mins by crystal violet staining based cell adhesion assay
Summary of the method: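 Plates coated overnight with vitronectin at 4 °C and blocked with PBS/1% BSA. EPCs in serum-free medium preincubated with compound (1–10000 nM) for 30 min at 37 °C with 2.0 mmol/L MnCl2. Plated at 5-6×10^4 cells/well for 1 h at 37 °C. Adherent cells stained with crystal violet, read at 540 nm; % inhibition vs untreated. Triplicate, repeated at least three times.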

[14] = Stability in rat plasma assessed as compound remaining at 1 uM measured up to 8 hrs by HPLC-UV-Vis analysis; assay type: ADME, cell-free; conditions: read-out: Stability; summary of the method: as §4
Integrin alpha-V/beta-3 [15] = molecular target: T1, Integrin alpha-V/beta-3; test: Drug internalization in human EPC assessed as alphavbeta3-mediated drug uptake at 1 uM measured after 1 hr by HPLC-ESI-MS/MS analysis; assay type: ADME; summary of the method: as §1
Target sequence in this assay (P05106 27-788 limits assumed): as the sequence (P05106 27-788 limits assumed) above
Target sequence in this assay (P06756 31-889 limits assumed): as the sequence (P06756 31-889 limits assumed) above
Target sequence in this assay (P06756 891-1048 limits assumed): as the sequence (P06756 891-1048 limits assumed) above

EPC [16] = test: Inhibition of VEGF-A-induced cell proliferation in human EPC at 1 uM measured after 72 hrs by trypan blue exclusion assay; assay type: functional, cell-based; summary of the method: as §3
Integrin alpha-V/beta-3 [17] = molecular target: T1, Integrin alpha-V/beta-3; conditions: 1 to 10000 nM
[18] = Antiangiogenic activity in human EPC assessed as inhibition of VEGF-A induced tubule formation at 10 nM measured after 6 hrs by matrigel based phase contrast microscopic analysis relative to control; assay type: functional
Summary of the method: (§5)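 EPCs grown 24 h in EGM-2, trypsinized, resuspended in serum/growth-factor-free EGM-2 with VEGF-A 20 ng/mL plus compound (0.01, 0.1, 1.0 μM) and seeded on growth-factor-reduced Matrigel at 7×10^4 cells/well. Incubated 6 h at 37 °C, photographed by phase contrast. Loops counted in four random fields per well, given as % reduction vs untreated cells. Triplicate.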

Mus musculus = test: In vivo antiangiogenic activity in EHS derived matrigel plug implanted FVB mouse assessed as inhibition of VEGF-A-induced angiogenesis at 10 mg/kg, by microscopic method
Integrin alpha-V/beta-5 = Integrin alpha-V/beta-5 (Homo sapiens, UniProt P06756+P18084); test: Displacement of biotinylated vitronectin from human integrin alphaVbeta5 measured after 3 hrs by solid-phase receptor binding assay; assay type: protein-complex assay
Integrin alpha-V/beta-3 [19] = molecular target: T1, Integrin alpha-V/beta-3; test: Displacement of biotinylated vitronectin from human integrin alphaVbeta3 measured after 3 hrs by solid-phase receptor binding assay; assay type: protein-complex assay
Summary of the method: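 Recombinant human αvβ3 or α5β1 coated at 0.5 μg/mL overnight at 4 °C in Tris-HCl pH 7.4 buffer with Mn2+, Ca2+, Mg2+, then blocked with 1% BSA. Triplicate wells, nonlinear regression, run in duplicate.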
Target sequence in this assay (P05106 27-788 limits assumed): as the sequence (P05106 27-788 limits assumed) above
Target sequence in this assay (P06756 31-889 limits assumed): as the sequence (P06756 31-889 limits assumed) above
Target sequence in this assay (P06756 891-1048 limits assumed): as the sequence (P06756 891-1048 limits assumed) above

Integrin alpha-5/beta-1 [20] = molecular target: T2, Integrin alpha-5/beta-1; test: Inhibition of alpha5beta1 (unknown origin); assay type: protein-complex assay
EPC [21] = test: Antiangiogenic activity in human EPC assessed as inhibition of VEGF-A induced tubule formation at 0.1 to 1 uM measured after 6 hrs by matrigel based phase contrast microscopic analysis; assay type: functional, cell-based; summary of the method: as §5
[22] = molecular target: T3, Vascular endothelial growth factor receptor 2; test: Inhibition of recombinant human VEGFR2 expressed in Sf9 cells using Ulight-CAGAGAIETDKEYYTVKD as substrate measured after 60 mins by LANCE method
[23] = molecular target: Platelet-derived growth factor receptor beta (Homo sapiens, UniProt P09619); test: Inhibition of recombinant human PDGFRbeta expressed in insect cells using Ulight-Poly GAT[EAY(1:1:1)]n as substrate measured after 30 mins by LANCE method
Sequence of Platelet-derived growth factor receptor beta (P09619 whole entry): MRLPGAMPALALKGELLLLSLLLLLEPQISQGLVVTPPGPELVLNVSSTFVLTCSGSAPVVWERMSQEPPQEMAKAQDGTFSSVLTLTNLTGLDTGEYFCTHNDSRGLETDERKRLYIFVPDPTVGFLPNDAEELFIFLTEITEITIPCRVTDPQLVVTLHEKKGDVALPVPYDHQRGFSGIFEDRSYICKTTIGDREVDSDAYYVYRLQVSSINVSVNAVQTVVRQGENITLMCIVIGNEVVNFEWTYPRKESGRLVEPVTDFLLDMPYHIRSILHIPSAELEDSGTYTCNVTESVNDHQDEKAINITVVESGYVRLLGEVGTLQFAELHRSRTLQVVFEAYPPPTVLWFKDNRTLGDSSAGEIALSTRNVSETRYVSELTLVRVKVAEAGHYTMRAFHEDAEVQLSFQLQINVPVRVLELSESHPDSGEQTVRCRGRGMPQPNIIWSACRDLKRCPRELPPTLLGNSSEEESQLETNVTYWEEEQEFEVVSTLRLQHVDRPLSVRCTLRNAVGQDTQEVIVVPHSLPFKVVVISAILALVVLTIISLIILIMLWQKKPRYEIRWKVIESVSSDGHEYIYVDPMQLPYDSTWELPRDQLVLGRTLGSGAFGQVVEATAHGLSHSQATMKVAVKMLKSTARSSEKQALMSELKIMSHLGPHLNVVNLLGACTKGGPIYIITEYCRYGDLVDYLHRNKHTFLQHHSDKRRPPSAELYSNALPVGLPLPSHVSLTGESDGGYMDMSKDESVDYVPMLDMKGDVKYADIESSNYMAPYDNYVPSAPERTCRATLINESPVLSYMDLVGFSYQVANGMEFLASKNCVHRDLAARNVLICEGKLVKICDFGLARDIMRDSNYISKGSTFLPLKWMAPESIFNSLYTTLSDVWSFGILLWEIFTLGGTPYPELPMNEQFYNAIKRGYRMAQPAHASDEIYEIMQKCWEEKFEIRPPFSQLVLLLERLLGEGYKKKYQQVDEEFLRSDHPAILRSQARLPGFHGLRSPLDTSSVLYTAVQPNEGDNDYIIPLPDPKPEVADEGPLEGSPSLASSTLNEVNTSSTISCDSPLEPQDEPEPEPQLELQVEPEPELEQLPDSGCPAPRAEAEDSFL

T3 sequence (P35968 whole entry): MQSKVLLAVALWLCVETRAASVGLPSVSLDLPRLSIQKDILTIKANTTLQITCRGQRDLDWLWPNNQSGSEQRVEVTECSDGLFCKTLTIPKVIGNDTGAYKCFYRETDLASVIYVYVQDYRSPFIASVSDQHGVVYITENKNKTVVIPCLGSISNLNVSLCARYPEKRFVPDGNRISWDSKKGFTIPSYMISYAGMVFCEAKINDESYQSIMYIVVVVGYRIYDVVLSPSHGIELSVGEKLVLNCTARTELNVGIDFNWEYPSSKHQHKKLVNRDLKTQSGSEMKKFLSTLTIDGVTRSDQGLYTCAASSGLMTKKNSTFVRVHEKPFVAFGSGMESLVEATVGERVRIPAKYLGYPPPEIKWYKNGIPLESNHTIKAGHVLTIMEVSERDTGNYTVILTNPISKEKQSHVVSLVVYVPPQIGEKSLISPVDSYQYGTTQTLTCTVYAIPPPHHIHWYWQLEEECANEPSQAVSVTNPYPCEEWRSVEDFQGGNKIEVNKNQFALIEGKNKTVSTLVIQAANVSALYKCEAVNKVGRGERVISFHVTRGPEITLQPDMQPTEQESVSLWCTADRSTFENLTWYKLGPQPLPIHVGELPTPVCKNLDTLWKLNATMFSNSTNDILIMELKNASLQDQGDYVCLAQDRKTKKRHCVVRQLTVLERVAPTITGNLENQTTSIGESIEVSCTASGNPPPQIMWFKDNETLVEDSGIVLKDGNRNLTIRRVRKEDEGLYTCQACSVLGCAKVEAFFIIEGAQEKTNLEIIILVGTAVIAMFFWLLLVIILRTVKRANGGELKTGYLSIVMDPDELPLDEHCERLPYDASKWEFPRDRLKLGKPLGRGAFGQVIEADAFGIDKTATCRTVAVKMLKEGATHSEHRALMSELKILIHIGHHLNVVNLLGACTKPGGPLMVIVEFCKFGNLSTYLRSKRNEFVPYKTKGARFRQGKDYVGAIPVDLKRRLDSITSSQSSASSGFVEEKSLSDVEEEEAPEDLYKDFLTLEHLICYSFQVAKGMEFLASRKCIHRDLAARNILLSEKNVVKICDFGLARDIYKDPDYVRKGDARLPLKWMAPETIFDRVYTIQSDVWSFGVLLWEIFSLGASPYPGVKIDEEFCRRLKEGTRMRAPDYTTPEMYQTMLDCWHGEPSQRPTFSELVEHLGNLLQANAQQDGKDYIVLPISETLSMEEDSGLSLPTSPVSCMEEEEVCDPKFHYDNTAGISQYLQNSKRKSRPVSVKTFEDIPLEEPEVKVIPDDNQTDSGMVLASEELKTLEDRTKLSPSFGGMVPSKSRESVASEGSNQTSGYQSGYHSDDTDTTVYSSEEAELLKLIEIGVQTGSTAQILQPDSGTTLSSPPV

Structure (SMILES)	Drug uptake [1]	Drug uptake (Integrin alpha-V/beta-3 [2])	Drug uptake (Integrin alpha-V/beta-3 [3])	IC50 (Integrin alpha-5/beta-1 [4])	IC50 (Integrin alpha-V/beta-3 [8])	remaining at 8 h, 1 µM [9]	Drug uptake (Integrin alpha-V/beta-3 [10])	inhibition [11]	logD at 4 h [12]	IC50 (Integrin alpha-V/beta-3 [13])	remaining at 8 h, 1 µM [14]	log(activity) (Integrin alpha-V/beta-3 [15])	inhibition (Integrin alpha-V/beta-3 [13])	inhibition (EPC [5])	Activity [6]	inhibition at 1 µM [7]	inhibition (EPC [16])	inhibition at 0.01 µM [18]	inhibition (Mus musculus)	inhibition (EPC [21])	further results
N=C(N)NCCC[C@@H]1NC(=O)[C@@H]2C[C@@H](CN2CCN)NC(=O)[C@H](CC(=O)O)NC(=O)CNC1=O																					IC50 (Integrin alpha-V/beta-5): 315 nM; IC50 (Integrin alpha-V/beta-3 [19]): 6.1 nM; IC50 (Integrin alpha-5/beta-1 [20]): 152 nM
Cc1[nH]c(/C=C2\C(=O)Nc3ccc(F)cc32)c(C)c1C(=O)NCCNC(=O)CCc1cn(CCCCN2C[C@@H]3C[C@H]2C(=O)N[C@@H](CCCNC(=N)N)C(=O)NCC(=O)N[C@@H](CC(=O)O)C(=O)N3)nn1		0.22 nmol/mg	4.3 pmol/min	30.7 nM	1.24 nM	99%	0.26 nmol/mg	Active	-2.03	500 nM	88.2%	0.64	Dose-dependent effect	Active	Non-Toxic	46%	inactive	52%		Active	
CCN(CCNC(=O)c1c(C)[nH]c(/C=C2\C(=O)Nc3ccc(F)cc32)c1C)CCOCCOCCNC(=O)c1cc(OCc2cn(CCCCN3C[C@@H]4C[C@H]3C(=O)N[C@@H](CCCNC(=N)N)C(=O)NCC(=O)N[C@@H](CC(=O)O)C(=O)N4)nn2)cc(OCc2cn(CCCCN3C[C@@H]4C[C@H]3C(=O)N[C@@H](CCCNC(=N)N)C(=O)NCC(=O)N[C@@H](CC(=O)O)C(=O)N4)nn2)c1	Not Active	0.54 nmol/mg	15.7 pmol/min	95.8 nM	3.8 nM	98.6%	0.94 nmol/mg	Active	-3.02	500 nM	109%	1.19	Dose-dependent effect	Active	Non-Toxic	41%	Active	43%	Active	Active	IC50 [22]: 420 nM; IC50 [23]: 9 nM

The next lines start with results.

Drug uptake [1]	Drug uptake (Integrin alpha-V/beta-3 [2])	Drug uptake (Integrin alpha-V/beta-3 [3])	IC50 (Integrin alpha-5/beta-1 [4])	IC50 (Integrin alpha-V/beta-3 [8])	remaining at 8 h, 1 µM [9]	Drug uptake (Integrin alpha-V/beta-3 [10])	inhibition [11]	logD at 4 h [12]	IC50 (Integrin alpha-V/beta-3 [13])	remaining at 8 h, 1 µM [14]	log(activity) (Integrin alpha-V/beta-3 [15])	inhibition (Integrin alpha-V/beta-3 [13])	Structure (SMILES)	inhibition (EPC [5])	Activity [6]	inhibition at 1 µM [7]	inhibition (EPC [16])	inhibition at 0.01 µM [18]	inhibition (Mus musculus)	inhibition (EPC [21])	further results
Not Active	0.43 nmol/mg	8 pmol/min	101 nM	5.1 nM	107%	0.48 nmol/mg	Active	-2.56	10000 nM	104%	0.9		CCN(CCNC(=O)c1c(C)[nH]c(/C=C2\C(=O)Nc3ccc(F)cc32)c1C)CCOCCOCCOCc1cn(CCCCN2C[C@@H]3C[C@H]2C(=O)N[C@@H](CCCNC(=N)N)C(=O)NCC(=O)N[C@@H](CC(=O)O)C(=O)N3)nn1	Active	Non-Toxic	24%	inactive				
	2.9 nmol/mg				102%	5.72 nmol/mg		2.51		97.3%			CCN(CC)CCNC(=O)c1c(C)[nH]c(/C=C2\C(=O)Nc3ccc(F)cc32)c1C [SUNITINIB]	Active	Non-Toxic	33%	Active	30%	Active		inhibition (Integrin alpha-V/beta-3 [17]): inactive
